Measurements from ChEMBL document CHEMBL4715798, “Structure-Based Optimization of Multifunctional Agonists for Opioid and Neuropeptide FF Receptors with Potent Nontolerance Forming Analgesic Activities” (J Med Chem, 2016).
Activity calls are given as the source filed them. No cut-off for these calls is given here. Non-standard residues stand in square brackets, D forms with d. Residues, ends and D or L forms follow the SMILES beside them. NMeY = CN[C@@H](Cc1ccc(O)cc1)C(=O)O; NMeF = CN[C@@H](Cc1ccccc1)C(=O)O

Legend:
Mu-type opioid receptor [1] = target: T1, Mu-type opioid receptor (Homo sapiens, UniProt P35372); test: Agonist activity at mu opioid receptor (unknown origin) expressed in HEK293-A cells assessed as reduction in forskolin-induced cAMP accumulation incubated for 30 mins by competition PKA binding assay; assay type: functional, cell-based
Outline: (§1)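 cAMP functional read-out in transfected cells. Log EC50 ± standard error was obtained by nonlinear regression of data from at least three independent experiments run in duplicate.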

Mu-type opioid receptor [2] = target: T1, Mu-type opioid receptor; test: Agonist activity at mu opioid receptor (unknown origin) expressed in HEK293-A cells assessed as reduction in forskolin-induced cAMP accumulation incubated for 30 mins by competition PKA binding assay relative to Tyr-D-Ala-Gly-Phe-Gln-Pro-Gln-Arg-Phe-NH2; assay type: functional, cell-based; conditions: filed as agonist; outline: as §1
[3] = target: Kappa-type opioid receptor (Homo sapiens, UniProt P41145); test: Agonist activity at kappa opioid receptor (unknown origin) expressed in HEK293-A cells assessed as reduction in forskolin-induced cAMP accumulation incubated for 30 mins by competition PKA binding assay; assay type: functional, cell-based; outline: as §1
[4] = target: T2, Delta-type opioid receptor (Homo sapiens, UniProt P41143); test: Agonist activity at delta opioid receptor (unknown origin) expressed in HEK293-A cells assessed as reduction in forskolin-induced cAMP accumulation incubated for 30 mins by competition PKA binding assay; assay type: functional, cell-based; outline: as §1
[5] = target: T2, Delta-type opioid receptor; test: Agonist activity at delta opioid receptor (unknown origin) expressed in HEK293-A cells assessed as reduction in forskolin-induced cAMP accumulation incubated for 30 mins by competition PKA binding assay relative to Tyr-D-Ala-Gly-Phe-Gln-Pro-Gln-Arg-Phe-NH2; assay type: functional, cell-based; conditions: filed as agonist; outline: as §1
[6] = target: T3, Neuropeptide FF receptor 1 (Homo sapiens, UniProt Q9GZQ6); test: Agonist activity at NPFFR1 (unknown origin) expressed in HEK293-A cells assessed as reduction in forskolin-induced cAMP accumulation incubated for 30 mins by competition PKA binding assay; assay type: functional, cell-based; outline: as §1
[7] = target: T3, Neuropeptide FF receptor 1; test: Agonist activity at NPFFR1 (unknown origin) expressed in HEK293-A cells assessed as reduction in forskolin-induced cAMP accumulation incubated for 30 mins by competition PKA binding assay relative to Tyr-D-Ala-Gly-Phe-Gln-Pro-Gln-Arg-Phe-NH2; assay type: functional, cell-based; conditions: filed as agonist; outline: as §1
[8] = target: T4, Neuropeptide FF receptor 2 (Homo sapiens, UniProt Q9Y5X5); test: Agonist activity at NPFFR2 (unknown origin) expressed in HEK293-A cells assessed as reduction in forskolin-induced cAMP accumulation incubated for 30 mins by competition PKA binding assay; assay type: functional, cell-based; outline: as §1
[9] = target: T4, Neuropeptide FF receptor 2; test: Agonist activity at NPFFR2 (unknown origin) expressed in HEK293-A cells assessed as reduction in forskolin-induced cAMP accumulation incubated for 30 mins by competition PKA binding assay relative to Tyr-D-Ala-Gly-Phe-Gln-Pro-Gln-Arg-Phe-NH2; assay type: functional, cell-based; outline: as §1
Mus musculus [10] = test: Antinociceptive activity in mouse dosed repeated icv injections for 6 days by radiant heat tail-flick test; assay type: functional; conditions: time 6 day
Outline: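 Mice received the same icv dose once daily for 6 days in the radiant heat tail-flick test. Tolerance was judged by comparing the antinociceptive response on day 1 with day 6. Values are mean ± SEM.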

Mus musculus [11] = test: Antinociceptive activity in mouse assessed as development of tolerance dosed repeated icv injections for 6 days by radiant heat tail-flick test; assay type: functional, organism-based; conditions: time 6.0 day
Outline: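 Tail-flick test in mice. Peptide was given icv once daily for 6 days at a fixed dose. Antinociceptive responses to the same dose on day 1 and day 6 were compared to judge tolerance. Values are mean ± SEM.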

Mus musculus [12] = organism: Mus musculus; test: Antinociceptive activity in mouse; assay type: functional
Mus musculus [13] = test: Antinociceptive activity in icv dosed mouse assessed as inhibition of phase I flinching behaviors by formalin-induced nociceptive behavioral test; assay type: functional
Mus musculus [14] = test: Antinociceptive activity in icv dosed mouse assessed as inhibition of phase II flinching behaviors by formalin-induced nociceptive behavioral test; assay type: functional
[15] = target: T3, Neuropeptide FF receptor 1; test: Agonist activity at NPFFR1 (unknown origin) expressed in HEK293-A cells assessed as reduction in forskolin-induced cAMP accumulation at 10 uM incubated for 30 mins by competition PKA binding assay relative to Tyr-D-Ala-Gly-Phe-Gln-Pro-Gln-Arg-Phe-NH2; assay type: functional, cell-based; outline: as §1
[16] = target: T2, Delta-type opioid receptor; test: Agonist activity at delta opioid receptor (unknown origin) expressed in HEK293-A cells assessed as reduction in forskolin-induced cAMP accumulation at 10 uM incubated for 30 mins by competition PKA binding assay relative to Tyr-D-Ala-Gly-Phe-Gln-Pro-Gln-Arg-Phe-NH2; assay type: functional, cell-based; conditions: filed as agonist; outline: as §1
Mus musculus [17] = test: Antinociceptive activity in mouse model of CFA-induced chronic inflammatory pain assessed as reduction in tactile hyperalgesia at 3 nmol, icv after 15 to 90 mins; assay type: functional, organism-based; conditions: time 15-90 min
Mus musculus [18] = test: Antinociceptive activity in mouse model of CFA-induced chronic inflammatory pain assessed as reduction in tactile hyperalgesia at 3 nmol, icv dosed once daily for 6 days; assay type: functional, organism-based; conditions: time 6.0 day

SMILES	EC50 (Mu-type opioid receptor [1]; read-out: EC50)	Emax (Mu-type opioid receptor [2])	EC50 [3]	EC50 [4]	Emax [5]	EC50 ([6]; read-out: EC50)	Emax [7]	EC50 ([8]; read-out: EC50)	Emax ([9]; filed as agonist)	ED50 (Mus musculus [10])	Activity (Mus musculus [11])	further results
CSCC[C@@H](NC(=O)[C@@H](N)Cc1ccc(O)cc1)C(=O)NCC(=O)N[C@@H](Cc1ccccc1)C(=O)N[C@@H](CCC(N)=O)C(=O)N1CCC[C@H]1C(=O)N[C@@H](CCC(N)=O)C(=O)N[C@@H](CCCNC(=N)N)C(=O)N[C@@H](Cc1ccccc1)C(N)=O	424 nM	89.4%	1260 nM	114 nM	84.7%	661 nM	73.5%	41.3 nM	57.9%	0.0314 nmol	inactive	–
N=C(N)NCCC[C@H](NC(=O)[C@H](CCC(N)=O)NC(=O)[C@@H]1CCCN1C(=O)[C@H](CCC(N)=O)NC(=O)[C@H](Cc1ccccc1)NC(=O)CNC(=O)[C@@H](CO)NC(=O)[C@@H](N)Cc1ccc(O)cc1)C(=O)N[C@@H](Cc1ccccc1)C(N)=O	563 nM	97.1%	1470 nM	118 nM	84.9%	3200 nM	82.3%	254 nM	63%	0.6062 nmol	inactive	EC50 ([8]; read-out: pEC50 (converted)): 245 nM
C[C@@H](NC(=O)[C@@H](N)Cc1ccc(O)cc1)C(=O)NCC(=O)N[C@@H](Cc1ccccc1)C(=O)NCC(=O)N1CCC[C@H]1C(=O)N[C@@H](CCC(N)=O)C(=O)N[C@@H](CCCNC(=N)N)C(=O)N[C@@H](Cc1ccccc1)C(N)=O (H-Y[dA]GFGPQRF-NH2)	28.4 nM	80.4%	1630 nM	898 nM	75.7%	881 nM	66.8%	185 nM	56.2%	0.4172 nmol	Active	–
CC(C)C[C@H](NC(=O)[C@H](Cc1ccccc1)NC(=O)CNC(=O)[C@@H](C)NC(=O)[C@@H](N)Cc1ccc(O)cc1)C(=O)N1CCC[C@H]1C(=O)N[C@@H](CCC(N)=O)C(=O)N[C@@H](CCCNC(=N)N)C(=O)N[C@@H](Cc1ccccc1)C(N)=O (H-Y[dA]GFLPQRF-NH2)	250 nM	98.9%	120 nM	49.3 nM	79.1%	54.4 nM	68.4%	259 nM	57.3%	0.1865 nmol	Active	EC50 ([6]; read-out: pEC50 (converted)): 53.7 nM
CSCC[C@H](NC(=O)[C@H](Cc1ccccc1)NC(=O)CNC(=O)[C@@H](C)NC(=O)[C@@H](N)Cc1ccc(O)cc1)C(=O)N1CCC[C@H]1C(=O)N[C@@H](CCC(N)=O)C(=O)N[C@@H](CCCNC(=N)N)C(=O)N[C@@H](Cc1ccccc1)C(N)=O (H-Y[dA]GFMPQRF-NH2)	127 nM	89.2%	240 nM	38.8 nM	81.2%	301 nM	69.2%	87 nM	58.4%	0.2967 nmol	Active	–
C[C@@H](NC(=O)[C@@H](N)Cc1ccc(O)cc1)C(=O)NCC(=O)N[C@@H](Cc1ccccc1)C(=O)N[C@@H](CCC(N)=O)C(=O)N1CCC[C@H]1C(=O)N[C@@H](CCC(N)=O)C(=O)N[C@@H](CCCNC(=N)N)C(=O)N[C@@H](Cc1ccccc1)C(N)=O (H-Y[dA]GFQPQRF-NH2)	308 nM	92.4%	564 nM	587 nM	82.2%	591 nM	59.9%	185 nM	58.4%	0.533 nmol	Active	ED50 (Mus musculus [12]): 0.39 nmol; ED50 (Mus musculus [13]): 120 pmol; ED50 (Mus musculus [14]): 1140 pmol
C[C@@H](NC(=O)[C@@H](N)Cc1ccc(O)cc1)C(=O)NCC(=O)N[C@@H](Cc1ccccc1)C(=O)N[C@H](C)C(=O)N1CCC[C@H]1C(=O)N[C@@H](CCC(N)=O)C(=O)N[C@@H](CCCNC(=N)N)C(=O)N[C@@H](Cc1ccccc1)C(N)=O (H-Y[dA]GF[dA]PQRF-NH2)	249 nM	85.6%	–	810 nM	85.3%	–	–	5010 nM	45.9%	0.3361 nmol	Active	EC50 (Mu-type opioid receptor [1]; read-out: pEC50 (converted)): 245 nM; Emax [15]: 15.1%
CC(C)C[C@@H](NC(=O)[C@H](Cc1ccccc1)NC(=O)CNC(=O)[C@@H](C)NC(=O)[C@@H](N)Cc1ccc(O)cc1)C(=O)N1CCC[C@H]1C(=O)N[C@@H](CCC(N)=O)C(=O)N[C@@H](CCCNC(=N)N)C(=O)N[C@@H](Cc1ccccc1)C(N)=O (H-Y[dA]GF[dL]PQRF-NH2)	583 nM	86.3%	–	56.9 nM	86.4%	–	–	651 nM	–	0.4367 nmol	Active	Emax [9]: 37.2%; Emax [15]: 30.7%
CSCC[C@@H](NC(=O)[C@H](Cc1ccccc1)NC(=O)CNC(=O)[C@@H](C)NC(=O)[C@@H](N)Cc1ccc(O)cc1)C(=O)N1CCC[C@H]1C(=O)N[C@@H](CCC(N)=O)C(=O)N[C@@H](CCCNC(=N)N)C(=O)N[C@@H](Cc1ccccc1)C(N)=O (H-Y[dA]GF[dM]PQRF-NH2)	409 nM	89.7%	2460 nM	120 nM	78.4%	–	–	318 nM	70.2%	0.3986 nmol	Active	Emax [15]: 26.6%
C[C@@H](NC(=O)[C@@H](N)Cc1ccc(O)cc1)C(=O)NCC(=O)N(C)[C@@H](Cc1ccccc1)C(=O)N[C@@H](CCC(N)=O)C(=O)N1CCC[C@H]1C(=O)N[C@@H](CCC(N)=O)C(=O)N[C@@H](CCCNC(=N)N)C(=O)N[C@@H](Cc1ccccc1)C(N)=O (H-Y[dA]G[NMeF]QPQRF-NH2)	20.1 nM	91.6%	31 nM	157 nM	84.9%	289 nM	67.7%	272 nM	54.5%	0.3862 nmol	Active	–
CN[C@@H](Cc1ccc(O)cc1)C(=O)N[C@H](C)C(=O)NCC(=O)N[C@@H](Cc1ccccc1)C(=O)N[C@@H](CCC(N)=O)C(=O)N1CCC[C@H]1C(=O)N[C@@H](CCC(N)=O)C(=O)N[C@@H](CCCNC(=N)N)C(=O)N[C@@H](Cc1ccccc1)C(N)=O (H-[NMeY][dA]GFQPQRF-NH2)	196 nM	86.7%	2590 nM	–	–	928 nM	72.4%	132 nM	49.5%	1.298 nmol	Active	Emax [16]: 70%
CN1CC[C@]23c4c5ccc(O)c4O[C@H]2[C@@H](O)C=C[C@H]3[C@H]1C5 [MORPHINE]	–	–	–	–	–	–	–	–	–	–	–	ED50 (Mus musculus [12]): 1.02 nmol; Activity (Mus musculus [17]): Active; Activity (Mus musculus [18]): inactive
